The source of these data is ChEMBL document CHEMBL1128503 (J Med Chem, 1995).

Each structure is given as a SMILES string.

Test [1] addresses T1, Sodium-dependent dopamine transporter (Rattus norvegicus, UniProt P23977). The test is described as follows: Inhibition of [3H]dopamine […] to rat striatal synaptosome dopamine transporter. The format is tissue-based, Brain.
The target of test [2] is T1, Sodium-dependent dopamine transporter. Nature of the test: Binding affinity towards dopamine transporter using [3H]-mazindol as radioligand in rat striatal membranes. It counts as cell membranes. The method, boiled down:
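Competition assay: test analogues displace [3H]mazindol binding in rat striatal membranes. This radioligand labels a single high-affinity, sodium-dependent cocaine site on the dopamine carrier.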

T1 sequence (P23977 whole entry): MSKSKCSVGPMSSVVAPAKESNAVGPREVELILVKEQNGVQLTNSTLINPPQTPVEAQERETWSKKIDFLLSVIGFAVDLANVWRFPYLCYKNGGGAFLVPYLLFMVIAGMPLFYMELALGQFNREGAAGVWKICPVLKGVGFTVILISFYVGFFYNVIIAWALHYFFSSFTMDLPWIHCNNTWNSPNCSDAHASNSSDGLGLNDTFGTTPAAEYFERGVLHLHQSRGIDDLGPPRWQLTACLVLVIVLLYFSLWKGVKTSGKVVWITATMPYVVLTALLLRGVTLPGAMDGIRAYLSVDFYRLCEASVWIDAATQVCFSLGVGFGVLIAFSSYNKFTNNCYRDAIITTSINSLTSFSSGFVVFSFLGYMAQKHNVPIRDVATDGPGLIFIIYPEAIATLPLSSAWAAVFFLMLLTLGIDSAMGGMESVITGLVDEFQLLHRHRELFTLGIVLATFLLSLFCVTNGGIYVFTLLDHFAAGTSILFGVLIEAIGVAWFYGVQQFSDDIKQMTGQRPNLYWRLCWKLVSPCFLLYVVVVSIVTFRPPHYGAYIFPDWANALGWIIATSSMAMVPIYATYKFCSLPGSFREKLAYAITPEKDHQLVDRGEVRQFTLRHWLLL

With `CN1C2CCC1[C@@H](CCc1ccccc1)[C@@H](c1ccc(Cl)cc1)C2` (stereo not given in full), the figures for the Ki in test [1] and in test [2] were 1.54 nM and 1.46 nM, respectively.
On to `CN1C2CCC1[C@@H](/C=C\Cl)[C@@H](c1ccc(Cl)cc1)C2` (stereo not given in full), for which the figures for the Ki in test [1] and in test [2] were 0.88 nM and 0.22 nM, respectively.
Consider `CC[C@@H]1C2CCC(C[C@@H]1c1ccc(Cl)cc1)N2C` (stereo not given in full), for which the Ki in test [1] is 2.35 nM; in test [2] it was 2.17 nM.
As to `C=C[C@@H]1C2CCC(C[C@@H]1c1ccc(Cl)cc1)N2C` (stereo not given in full), the Ki in test [1] amounted to 2.47 nM; in test [2], 0.59 nM.
As for `CN1C2CCC1[C@@H](/C=C/Cl)[C@@H](c1ccc(Cl)cc1)C2` (stereo not given in full), the Ki came to 1.13 nM in test [1] and 0.42 nM in test [2].
Consider `CCC[C@@H]1C2CCC(C[C@@H]1c1ccc(Cl)cc1)N2C` (stereo not given in full), for which the Ki in test [1] turned out to be 1.08 nM; in test [2], 0.94 nM.
Turning to `CCCCCC[C@@H]1C2CCC(C[C@@H]1c1ccc(Cl)cc1)N2C` (stereo not given in full), the values for the Ki in test [1] and in test [2] were 271 nM and 156 nM, respectively.
Regarding `CCC[C@@H]1C2CCC(C[C@@H]1c1ccccc1)N2C` (stereo not given in full), the values for the Ki in test [1] and in test [2] were 1.61 nM and 1.87 nM, respectively.
As for `CCCC[C@@H]1C2CCC(C[C@@H]1c1ccc(Cl)cc1)N2C` (stereo not given in full), the Ki in test [1] came to 0.84 nM; in test [2], 1.21 nM.
As to `COC(=O)C1C2CC[C@H](C[C@@H]1c1ccc(Cl)cc1)N2C` (stereo not given in full), the results for the Ki in test [1] and in test [2] were 2.85 nM and 0.83 nM, respectively.
